Assay results taken from PMC4819167 (Biochemistry, 2016).

Key:
pUL15C [1] = biological target: T1, pUL15C (Human herpesvirus 1, UniProt P04295); assay: Dual-probe fluorescence assay of pUL15C nuclease activity; format: biochemical
pUL15C [2] = biological target: T1, pUL15C; assay: Differential scanning fluorimetry; format: binding; conditions: wild-type pUL15C, DSF
In short: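 Binding read by thermal shift: test compound added from a 1 mM DMSO stock to 1.6 µM pUL15C in 20 mM HEPES (pH 7.5), 10 mM MgCl₂, 100 mM NaCl and SYPRO Orange (1:2000). Heated 30 to 80 °C in 0.2 °C steps. Fluorescence was read at ex 483 / em 568 nm, ΔTm was derived from melt curves, and runs were in duplicate.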

pUL15C [3] = biological target: T1, pUL15C; assay: Yonetani-Theorell analysis of pUL15C nuclease inhibition; format: biochemical; conditions: compound 21 0-0.4 μM, raltegravir 0-2.0 μM, substrate 250 nM
pUL15C [4] = biological target: T1, pUL15C; assay: Michaelis-Menten kinetic analysis with the dual-probe fluorescence assay; format: biochemical, herpes simplex virus
pUL15C [5] = biological target: T1, pUL15C; assay: pUL15C nuclease activity on supercoiled plasmid, agarose gel electrophoresis; format: biochemical, herpes simplex virus
HSV-1 = conditions: at noncytotoxic concentrations; cited from earlier work
DNase I = DNase I (Bos taurus, UniProt P00639); assay: DNase I cleavage of substrate 21D/33D; format: biochemical; conditions: 1 mM Mn2+, 20 μM compound
HSV-2 = conditions: at noncytotoxic concentrations; cited from earlier work
Lys700Ala pUL15C = Lys700Ala pUL15C (Human herpesvirus 1, UniProt P04295, K700A); assay: Differential scanning fluorimetry; format: binding, herpes simplex virus; conditions: DSF, 20 μM β-thujaplicinol

DNase I, sequence (P00639 23-282): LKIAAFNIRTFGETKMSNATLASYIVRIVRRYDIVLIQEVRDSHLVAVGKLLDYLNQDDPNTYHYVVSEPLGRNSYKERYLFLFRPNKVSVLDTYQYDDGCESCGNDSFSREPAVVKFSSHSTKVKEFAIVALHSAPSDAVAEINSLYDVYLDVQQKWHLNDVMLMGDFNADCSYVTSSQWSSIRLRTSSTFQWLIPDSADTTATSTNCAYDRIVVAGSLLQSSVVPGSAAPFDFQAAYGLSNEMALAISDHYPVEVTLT

CCN1C[C@H](C)n2c(c(O)c3c(=O)n(Cc4ccc(F)c(Cl)c4)nc(C(=O)NC)c32)C1=O [MK2048]
IC50 (pUL15C [1]; read-out: IC50, pUL15C nuclease activity, dual-probe fluorescence assay, 0.3 μM pUL15C, 250 nM DNA duplex, 1 mM MnCl2, 37 °C, triplicate): > 10 µM
decrease of the Tm of pUL15C (destabilizing effect) (pUL15C [2]): ~0.5 °C

C[C@@H]1CCO[C@H]2Cn3cc(C(=O)NCc4ccc(F)cc4F)c(=O)c(O)c3C(=O)N12 [dolutegravir]
IC50 (pUL15C [1]): 1.1 ± 0.09 µM

COc1cc2c(cc1Cc1cccc(Cl)c1F)c(=O)c(C(=O)O)cn2[C@H](CO)C(C)C [elvitegravir]
IC50 (pUL15C [1]): > 10 µM
decrease of the Tm of pUL15C (destabilizing effect) (pUL15C [2]): ~0.5 °C

Cc1nnc(C(=O)NC(C)(C)c2nc(C(=O)NCc3ccc(F)cc3)c(O)c(=O)n2C)o1 [raltegravir]
binding-site overlap of compound 21 and raltegravir (Yonetani-Theorell plot) (pUL15C [3]): mutually exclusive
IC50 (pUL15C [1]): 0.39 ± 0.05 µM
Ki (pUL15C [4]): 1 ± 0.1 µM
mode of pUL15C inhibition (pUL15C [4]; Lineweaver-Burke plot): noncompetitively inhibits

CC(C)c1ccc(O)c(=O)c(O)c1 [β-thujaplicinol]
IC50 (pUL15C [5]): 2 µM
replication of wild-type and ACV-resistant HSV-1 (HSV-1): suppress replication
inhibition of DNase I cleavage of substrate 21D/33D (DNase I): insensitive to inhibition
replication of wild-type and ACV-resistant HSV-2 (HSV-2): suppress replication
increase of Tm of the Lys700Ala mutant (Lys700Ala pUL15C): 4.30 °C

manicol
replication of wild-type and ACV-resistant HSV-1 (HSV-1): suppress replication
replication of wild-type and ACV-resistant HSV-2 (HSV-2): suppress replication
